# Measured values reported in publication PMC5443258 (Cancer cell, 2017).
# Where a SMILES comes first, the peptide text is derived from it. Where no end group is shown, it is not given here. [ ]: non-standard residue; d: D form.
# Legend:
# ERG:AR interaction = biological target: T1, ERG:AR interaction (Homo sapiens, UniProt P11308); assay: In vitro peptide competitive pull-down, ERG:AR; format: biochemical; conditions: cell-free, Halo-ERG and GST-AR, increasing peptide concentrations, immunoblot
# T1 sequence (P11308 1-479): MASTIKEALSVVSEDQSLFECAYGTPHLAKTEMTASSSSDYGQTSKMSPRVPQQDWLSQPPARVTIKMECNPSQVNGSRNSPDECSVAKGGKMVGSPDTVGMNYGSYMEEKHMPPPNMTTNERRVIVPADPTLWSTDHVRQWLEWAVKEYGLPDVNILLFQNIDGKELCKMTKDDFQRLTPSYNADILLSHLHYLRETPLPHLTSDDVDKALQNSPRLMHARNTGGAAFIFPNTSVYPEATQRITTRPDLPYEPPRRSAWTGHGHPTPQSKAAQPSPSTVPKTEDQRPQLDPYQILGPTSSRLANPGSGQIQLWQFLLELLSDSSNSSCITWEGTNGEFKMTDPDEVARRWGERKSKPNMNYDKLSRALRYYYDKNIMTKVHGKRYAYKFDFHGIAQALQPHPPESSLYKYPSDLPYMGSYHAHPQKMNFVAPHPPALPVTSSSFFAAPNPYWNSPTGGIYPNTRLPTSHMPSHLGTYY
# ERG:EBS DNA interaction = ERG:EBS DNA interaction (Homo sapiens, UniProt P11308)
# ERG_Y373A = ERG_Y373A (Homo sapiens, UniProt P11308, Y373A); assay: biochemical
# ERG protein = biological target: T2, ERG protein (Homo sapiens, UniProt P11308); assay: Biolayer interferometry
# T2 sequence (P11308 1-479): T1 sequence (P11308 1-479)
# [1] = biological target: T3, ERG protein in RWPE1-ERG cells (Homo sapiens, UniProt P11308); assay: Immunoblot of ERG protein in RWPE1-ERG cells; format: cell-based; conditions: even at 5 μM concentration
# T3 sequence (P11308 33-479 limits assumed): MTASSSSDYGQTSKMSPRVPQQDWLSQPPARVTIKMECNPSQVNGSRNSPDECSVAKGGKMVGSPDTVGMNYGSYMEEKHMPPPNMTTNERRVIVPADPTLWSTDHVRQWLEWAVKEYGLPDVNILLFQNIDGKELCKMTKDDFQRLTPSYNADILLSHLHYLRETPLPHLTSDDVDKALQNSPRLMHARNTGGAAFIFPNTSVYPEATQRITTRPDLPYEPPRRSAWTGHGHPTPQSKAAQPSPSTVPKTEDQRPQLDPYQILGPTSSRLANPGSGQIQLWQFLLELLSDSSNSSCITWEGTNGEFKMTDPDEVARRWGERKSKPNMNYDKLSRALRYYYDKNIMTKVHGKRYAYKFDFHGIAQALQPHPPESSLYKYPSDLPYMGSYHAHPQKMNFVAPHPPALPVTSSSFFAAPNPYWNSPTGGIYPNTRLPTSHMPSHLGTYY
# [2] = biological target: T4, ERG protein in PC3-ERG cells (Homo sapiens, UniProt P11308); assay: Immunoblot of ERG protein in PC3-ERG cells; format: cell-based; conditions: even at 5 μM concentration
# T4 sequence (P11308 1-479): T1 sequence (P11308 1-479)
# [3] = biological target: T5, ERG protein in VCaP cells (Homo sapiens, UniProt P11308); assay: Cellular thermal shift assay; format: cell-based; conditions: 50°C, 3 hours treatment
# T5 sequence (P11308 33-479 limits assumed): T3 sequence (P11308 33-479 limits assumed)
# [4] = biological target: T5, ERG protein in VCaP cells; format: cell-based
# [5] = system: ERG recruitment to chromatin; assay: ChIP and ChIP-seq in VCaP cells; format: cell-based
# How it was run: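 VCaP cells were exposed to 50 μM test compound or mutant control peptide for 12 h. Cells were cross-linked in 1% formaldehyde for 10 min, quenched with glycine, and sonicated to ~200 bp fragments. Chromatin from 5×10^6 cells was incubated with antibody overnight at 4°C, and crosslinks were reversed at 67°C for 4–5 h. ChIP-seq ERG signal was normalized and taken at summits of 4th-quartile peaks (mutant-control sample), ±400 bp.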
# [6] = biological target: T6, ERG protein in HUVEC cells (Homo sapiens, UniProt P11308); assay: Cellular thermal shift assay; format: cell-based
# T6 sequence (P11308 1-479): T1 sequence (P11308 1-479)
# ERG:DNA-PKcs interaction = biological target: T7, ERG:DNA-PKcs interaction (Homo sapiens, UniProt P11308); assay: Co-immunoprecipitation from VCaP xenograft tumors after single dose; format: in vivo, mice; conditions: single 25 mg/kg dose IP, three and six hours post injection, co-IP immunoblot
# T7 sequence (P11308 33-479 limits assumed): T3 sequence (P11308 33-479 limits assumed)
# VCaP cells = system: VCaP cells; parameters: species or system chicken; conditions: in vivo, 25 mg/kg
# VCaP xenografts = assay: VCaP xenograft mouse model; format: in vivo, mice; conditions: 25 mg/kg, IP-Western blot, compared to mutant peptide
# How it was run: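 Mice carried VCaP xenografts staged for three weeks, with 10 per group. Test compound or mutant control peptide was given IP at 25 mg/kg daily. Tumors were collected 24 h after the final dose and lysed in MOPS pH 7.0 buffer with phosphatase and protease inhibitors. For IP-Western, 0.5–1.0 mg lysate was precleared, incubated with 2 μg anti-ERG at 4°C for 4 h, then with protein A/G beads overnight, and immunoblotted.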
Compound,disruption of direct ERG:AR interaction (ERG:AR interaction),disruption of ERG:EBS DNA interaction (ERG:EBS DNA interaction),Kd (ERG_Y373A),Kd (ERG protein),effect on ERG protein in RWPE1-ERG cells [1],effect on ERG protein in PC3-ERG cells [2],"solubility of ERG protein, isothermal dose-response [3]",ERG protein half-life in the presence of cycloheximide [4],"average ERG ChIP-seq signal for 4th quartile peaks ([5]; 50 μM, 12 hours, compared to mutant peptide)",ERG and DNA-PKcs enrichment at ERG-regulated genomic loci (ChIP) ([5]; 12 hours treatment),thermal shift of soluble ERG protein in HUVEC cells (CETSA) [6],ERG:DNA-PKcs interaction in xenograft tumors (ERG:DNA-PKcs interaction),ERG-mediated invasion in CAM (VCaP cells),ERG protein in VCaP xenograft tumors after 18 days treatment (VCaP xenografts)
LPPYLFT [EIP1],disrupted,effectively disrupted,> 100 µM,0.6 µM,–,–,–,–,–,–,–,–,–,–
CC(C)C[C@@H](NC(=O)[C@@H](CO)NC(=O)[C@@H](Cc1ccccc1)NC(=O)CNC(=O)[C@@H](CO)NC(=O)[C@@H](CC(C)C)NC(=O)[C@H]1CCCN1)C(=O)O [RI-EIP2] (H-[dP][dL][dS]G[dF][dS][dL]-OH),–,–,–,1.28 µM,destabilized,destabilized,–,–,–,–,–,–,–,–
LSFGSLP [EIP2],disrupted,–,–,1.8 µM,–,–,–,–,–,–,–,–,–,–
CC(C)C[C@@H](NC(=O)[C@H]1CCCN1C(=O)[C@H]1CCCN1C(=O)[C@@H](Cc1ccc(O)cc1)NC(=O)[C@@H](CC(C)C)NC(=O)[C@@H](Cc1ccccc1)NC(=O)[C@H](N)[C@H](C)O)C(=O)O [RI-EIP1] (H-[dT][dF][dL][dY][dP][dP][dL]-OH),–,–,–,0.94 µM,destabilized,destabilized,increased in a dose-dependent fashion,significantly shortened,markedly reduced,inhibited,no clear thermal shift,blocked,blocked,degradation of ERG protein
